High-throughput results from PubChem.
HSP90 inh – HSP90 inhibitors, primary screen, cell lysate, luminescence. Heat shock protein HSP 90 (rabbit reticulocyte lysate; luciferase refolding). Rabbit reticulocyte lysate, luciferase refolding luminescence, 3 h. inhibition, % at 5.6 µM. hit rate 0.91% among 290,000;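 active = inhibition above the screen-wide mean plus 3 SD, computed separately per campaign, cut at about 16% in these data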;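 also: 0% = DMSO wells and 100% = 60 µM geldanamycin wells; inhibitors lower the luminescence because luciferase stays unfolded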
core dimer inh – inhibitors of HCV core protein dimerization, primary screen, biochemical, TR-FRET, high-throughput | TR-FRET GST/Flag-core106 dimerization, 1536-well | inhibition, % at 5 µM | hit rate 0.33% among 300,000 | AID 1899, 2009;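 active = inhibition above the mean of all tested compounds plus 3 SD, set per screening campaign, cut at about 45% in these data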
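Material: GST/Flag-tagged HCV core106 proteins. Incubation: 4 h, 22.5 °C incubation. Read-out basis: inhibition (%) from 671 over 617 nm ratio. Measured by: TR-FRET, excitation 340 nm, emission 617 and 671 nm.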
NS3 helicase inh – inhibitors of HCV NS3 helicase, primary screen, biochemical, Cy5 molecular beacon fluorescence. inhibition, % at 10.9 µM. NS3 helicase DNA unwinding. Hepatitis C virus NS3 helicase. hit rate 0.56% among 290,000. AID 1800, 2009;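 active = inhibition above the mean of all tested compounds plus 3 SD, set per campaign, cut at about 35% in these data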;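 also: 0% = DMSO wells and 100% = thioflavine S control wells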
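Measured by: Cy5 fluorescence, 0 and 60 min reads / Assay system: NS3 helicase fragment of HCV / Control set: low DMSO, high thioflavine S at 110 µM / Times: 1 h reaction at 25 °C, ATP-initiated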
DNA FID counter – compounds displacing fluorescent DNA intercalator, primary screen, artefact control for HCV NS3 helicase inhibitor project, biochemical, FID fluorescence | inhibition, % at 7.9 µM | AID 1845, 2009 | DNA fluorescent intercalator displacement | hit rate 0.17% among 290,000; in the data active = inhibition above about 37%;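 also: 0% = vehicle and 100% = reference compound; higher means more ethidium bromide displaced from hairpin DNA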
HSF1 activator – HSF-1 activators, primary screen, NIH3T3-HGL cells, MG132 stress, luminescence, single point; NIH3T3-HGL HSF-1 luciferase reporter, 8 h; 100% = twice DMSO control signal; activation, % at 9 µM; hit rate 1.7% among 300,000;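 active = mean replicate activation of at least 50% with a set share of replicates each reaching 50%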;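 also: 0% = median of the neutral control wells and 100% = twice that signal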
HSF1 inh – HSF1 inhibitors in luciferase reporter cells, primary screen, cell-based, NIH3T3, luminescence; NIH3T3-HGL HSE-luciferase, MG132-induced, luminescence 8 h; active compounds read low; activity change, negative = inhibition, % at 7.5 µM (by protocol); hit rate 0.77% among 300,000; AID 2098, 2009;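 active = more than half of replicate wells show activity change below -50%, luminescence cut by over half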;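 also: luciferase reports HSF-1 transcriptional activity via heat shock element; 0% = median of DMSO wells and -100% = zero luminescence signal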
Active calls of the source: *; / = not tested or not shown. In the library only some 3.9% were active in any assay of this set; here they are far more common.

SMILES | HSP90 inh | core dimer inh | NS3 helicase inh | DNA FID counter | HSF1 activator | HSF1 inh
COc1ccc2c(c1)c(C(=O)CN1CCCCC1)c(C)n2C | / | -19 | / | / | 72* | 32
CC(=O)Oc1ccc(C(=O)[C@H]2[C@H]3C(=O)N(c4cccc5ccccc45)C(=O)[C@H]3[C@@H]3C=CC=NN32)cc1 | 6 | 52* | 24 | -15 | -1 | -8
COc1ccc(C2/C=C\CN(C(=O)C3CCCC3)CC(=O)N2Cc2ccc(F)cc2)cc1 (stereo unspecified) | / | 10 | / | / | / | -1
Cc1ccc(C(=O)CSc2cc(C)[nH]c(=O)n2)cc1 | 5 | 64* | 18 | -30 | 21 | 11
O=C(CSc1nc2ccccc2c(=O)n1CC1CCCO1)NCC1CCCO1 (stereo unspecified) | -1 | -1 | -2 | -9 | 21 | -3
Cn1cc([C@@H]2C[C@H]3CN(Cc4cccc(Cl)c4)C(=O)[C@]34CCCN24)c2ccccc21 | -1 | 10 | -18 | -1 | 5 | 1
c1ccc(Nc2ncnc3sccc23)cc1 | -4 | 1 | -3 | -1 | -6 | 0
CCOC(=O)c1cccc(Nc2nc(-c3cccnc3)nc3ccccc23)c1 | -3 | 10 | -39 | -14 | 13 | -1
O=C(Nc1ccc(OC(F)F)c(Cl)c1)c1ccccn1 | 4 | -2 | -7 | 3 | 70* | 24
CC(=O)Nc1ccc(S(=O)(=O)Nc2nc3ccccc3nc2-n2ccc(=NC(=O)c3ccc(F)cc3)cc2)cc1 | 2 | 15 | 1 | -20 | 1 | -1
COc1cccc(C2c3c(oc4ccccc4c3=O)C(=O)N2CCCN(C)C)c1OC (stereo unspecified) | 3 | -3 | -18 | 4 | 66* | 36
O=C(NC(=S)N1CCN(c2c(Cl)cccc2[N+](=O)[O-])CC1)c1cccs1 | 5 | 0 | 11 | -6 | -95 | -95*
COc1ccc(/C=N/NC(=O)CN(C2=NS(=O)(=O)c3ccccc32)c2ccccc2)cc1 | -2 | 19 | -2 | -5 | 7 | 1
CC(C)NC(=O)N1CCN(c2ccncc2S(=O)(=O)N2CCOCC2)CC1 | 0 | -6 | 1 | 0 | -10 | -7
CC/C(=C(\c1ccccc1)c1ccc(OCCN(C)C)cc1)c1ccccc1 | / | -16 | / | / | -3 | -2
COc1ccc(/C=C/C(=O)c2ccc3c(c2)OCCO3)cc1[N+](=O)[O-] | 4 | 12 | -1 | 10 | 24 | 22
O=C(NCc1ccco1)c1sc2ccccc2c1Cl | 0 | 8 | 7 | -1 | 66* | 26
CN(C)c1ccc(/C=C/c2ccc3ccccc3n2)cc1 | 84* | -28 | -11 | -7 | -87 | -85*
S=C(N/N=C/c1ccccc1Cl)Nc1ccccc1 | -2 | 1 | 7 | -8 | 72* | 30
Cc1ccc(/C=C2\SC(N3CCCC3)=NC2=O)cc1 | -1 | -2 | 2 | -21 | 24 | 6
COc1cc(C(O)c2nc3ccccc3n2C(C)C)cc(OC)c1OC (stereo unspecified) | 1 | 7 | -2 | 53* | -36 | -17
N=c1c(C(=O)NCc2ccccc2)cc2c(=O)n3ccccc3nc2n1Cc1ccco1 | -2 | 24 | 2 | -14 | 14 | 4
C/C(=N\NC(=O)CCc1ccc(S(=O)(=O)N2CCOCC2)cc1)c1ccc(Br)cc1 | 7 | 0 | -1 | -4 | 61* | 23
O=C(Nc1cccc(Cl)c1)c1cc(F)cc2c1OCOC2 | -2 | 2 | 10 | -3 | 4 | 5
O=C(NCc1ccccn1)c1ccc2nc(C3CCCCC3)oc2c1 | 2 | 8 | -2 | -39 | 11 | 0
SMILES | HSP90 inh | core dimer inh | NS3 helicase inh | DNA FID counter | HSF1 activator | HSF1 inh
CC1(C)CC(=O)C(C=Nc2ccncc2)=C(O)C1 | -4 | -3 | 2 | 3 | 0 | -7
O=C(CC1CCS(=O)(=O)C1)Nc1ccc[nH]c1=O (stereo unspecified) | 4 | 0 | -3 | -2 | 1 | -9
CN(C)c1ccc(-c2nn3c(-c4ccc(Cl)cc4)nnc3s2)cc1 | -2 | / | -7 | -2 | 20 | -3
Cc1cccc2cc(CN(Cc3ccccc3)C(=S)NCCCN(C)C)c(=O)[nH]c12 | -2 | -4 | -22 | 48* | -78 | -74*
CC(=O)c1ccc(NC(=O)COc2ccc3c(c2)OCO3)cc1 | 2 | 2 | 6 | -10 | 56* | 17
COc1ccc(NS(=O)(=O)c2ccc3nc(COc4ccc5ccccc5c4)[nH]c3c2)cc1 | -1 | 14 | -6 | -14 | -84 | -81*
O=C(/C=C/c1ccc2c(c1)OCO2)NCCSCc1c(Cl)cccc1Cl | 0 | 0 | -3 | -6 | 1 | -4
CCN(CCNC(=O)CCCn1nc(C)n2c(cc3sccc32)c1=O)c1ccccc1 | 2 | 9 | 2 | -12 | 74* | 49
CNC(=O)CN(c1ccc(C(C)C)cc1)S(C)(=O)=O | -1 | -5 | 2 | -2 | -40 | -24
CN(c1ccccc1)c1ncccn1 | / | -2 | / | / | -91 | -89*
Cc1cc(C)cc(NC(=O)N2CCN(Cc3ccc4c(c3)OCO4)CC2)c1 | 1 | -4 | -16 | -8 | -63 | -58*
Cc1ccc(-n2ncc3c(NCc4cccnc4)ncnc32)cc1C | 1 | 4 | 11 | -5 | 55* | 37
COc1ccc(CC(=O)Nc2cc(C)on2)cc1 | -3 | -3 | -2 | -1 | -93 | -91*
COc1cc2c(cc1/C=C/C(=O)O)OC(C)C2 (stereo unspecified) | -1 | -2 | 2 | -7 | 20 | 17
CC(=O)c1ccc(NC(=O)Cn2cnc(S(=O)(=O)N3CCCCC3)c2)cc1 | 1 | 4 | 12 | -14 | -6 | 5
COc1ccc(C(OCC(O)CNC(C)c2ccccc2)c2ccc(OC)cc2)cc1 (stereo unspecified) | 0 | 3 | -54 | 25 | 15 | 5
